Assay results taken from article PMC9290029 (ACS Medicinal Chemistry Letters, 2022).
Blank lines part the entries; values can stand above or below the molecule they belong to.

Columns and labels:
[1] = Pharmacokinetic assessments in rats; format: in vivo, Sprague Dawley rats; conditions: for AUC: male, Sprague-Dawley, rat, plasma, po; for metabolites detected in plasma (Cmax at 30 mpk): rats, oral
Sprague Dawley rats = test: Rat stool and urine content, stool form scoring; format: in vivo; conditions: for Increase in stool water: criterion: 10% increase from control; for Stool water dose-response: oral 0.1–3.0 mg/kg, criterion: Yes
How it was run: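 Rats are dosed orally, 3 mg/kg for screening or 0.1, 0.3, 1.0 and 3.0 mg/kg for dose-response, then held in metabolic cages. Urine sodium reduction is measured at 16 h (n = 6 per group; mean ± SEM; one-way ANOVA with Dunnett's test versus vehicle). Stool form is scored 1 (normal) to 5 (watery), and fecal water is given as percent water by weight and percent of control.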

human NHE3 = target: T1, human NHE3 (Homo sapiens, UniProt P48764); test: Cell-based human NHE3 inhibition assay; conditions: species not stated; data not shown
T1 sequence (P48764 26-834): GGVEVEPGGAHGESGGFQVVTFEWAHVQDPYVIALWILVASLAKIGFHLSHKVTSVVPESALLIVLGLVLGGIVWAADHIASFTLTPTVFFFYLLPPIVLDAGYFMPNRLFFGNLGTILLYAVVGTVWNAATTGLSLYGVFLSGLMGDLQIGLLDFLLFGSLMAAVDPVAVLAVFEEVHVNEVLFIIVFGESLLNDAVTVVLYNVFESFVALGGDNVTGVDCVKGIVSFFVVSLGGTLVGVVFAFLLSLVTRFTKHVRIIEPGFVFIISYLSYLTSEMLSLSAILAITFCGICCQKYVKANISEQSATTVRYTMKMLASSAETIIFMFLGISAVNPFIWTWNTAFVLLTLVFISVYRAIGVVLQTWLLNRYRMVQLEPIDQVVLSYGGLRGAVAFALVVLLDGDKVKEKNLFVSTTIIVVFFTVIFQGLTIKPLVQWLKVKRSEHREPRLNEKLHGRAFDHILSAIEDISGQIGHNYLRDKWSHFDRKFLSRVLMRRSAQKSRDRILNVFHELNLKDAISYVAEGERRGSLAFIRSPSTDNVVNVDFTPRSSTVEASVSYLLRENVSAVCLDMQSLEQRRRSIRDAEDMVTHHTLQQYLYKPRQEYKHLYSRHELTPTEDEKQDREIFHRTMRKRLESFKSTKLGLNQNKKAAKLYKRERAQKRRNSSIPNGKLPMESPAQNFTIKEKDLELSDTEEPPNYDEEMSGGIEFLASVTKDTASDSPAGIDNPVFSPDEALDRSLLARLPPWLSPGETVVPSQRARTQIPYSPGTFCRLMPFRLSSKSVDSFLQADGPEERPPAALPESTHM
How it was run: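 Cell deacidification assay in transfected opossum kidney cells overexpressing human or rat NHE3. Test compounds are applied across a dose range, and inhibition of intracellular pH recovery is followed with a pH-sensitive dye. Potency is reported as pIC50 for each species.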

humans = conditions: clinical trials, cited from earlier work
[2] = system: dialysis patients with hyperphosphatemia; conditions: cited from earlier work

AUC ([1]; 28 mg/kg): < 8 ng·h/mL
Structure (SMILES): CN1Cc2c(Cl)cc(Cl)cc2C(c2cccc(S(=O)(=O)NCCOCCOCCOCCNC(=O)CCC(=O)NCCOCCOCCOCCNS(=O)(=O)c3cccc(C4CN(C)Cc5c(Cl)cc(Cl)cc54)c3)c2)C1 (stereo not drawn) [Compound 44]

inhibition in the cell assay (maximum reached) (human NHE3): < 100%
metabolites detected in plasma (Cmax at 30 mpk) [1]: No metabolites detected
Structure (SMILES): CN1Cc2c(Cl)cc(Cl)cc2[C@H](c2cccc(S(=O)(=O)NCCOCCOCCNC(=O)Nc3ccc(NC(=O)NCCOCCOCCNS(=O)(=O)c4cccc([C@@H]5CN(C)Cc6c(Cl)cc(Cl)cc65)c4)cc3)c2)C1 [Compound 26]
Increase in stool water (Sprague Dawley rats): Yes
Stool water dose-response (Sprague Dawley rats): Yes

metabolites detected in plasma (Cmax at 30 mpk) [1]: No metabolites detected
Structure (SMILES): CN1Cc2c(Cl)cc(Cl)cc2[C@H](c2cccc(S(=O)(=O)NCCOCCOCCNC(=O)NCCCCNC(=O)NCCOCCOCCNS(=O)(=O)c3cccc([C@@H]4CN(C)Cc5c(Cl)cc(Cl)cc54)c3)c2)C1 [Compound 28, tenapanor]
stool consistency (humans; versus the placebo): softened stool consistency in a dose-dependent manner
stool frequency and weight (humans; versus the placebo): increased stool frequency and weight
plasma concentrations (humans; humans, below the quantification limit in >95% of all plasma samples): < 0.5 ng/mL
plasma samples below the quantification limit (0.5 ng/mL) (humans; humans): > 95%
Increase in stool water (Sprague Dawley rats): Yes
Stool water dose-response (Sprague Dawley rats): Yes
serum phosphorus levels [2]: lowered serum phosphorus levels

Structure (SMILES): CN1Cc2c(Cl)cc(Cl)cc2C(c2cccc(S(N)(=O)=O)c2)C1 (stereo not drawn) [Compound 1]
pharmacodynamic (PD) effect in PK studies ([1]; Sprague–Dawley rats): absence of a pharmacodynamic (PD) effect

AUC ([1]; 23 mg/kg): < 8 ng·h/mL
Structure (SMILES): CN1Cc2c(Cl)cc(Cl)cc2C(c2ccc(S(=O)(=O)NCCOCCOCCNC(=O)c3ccc(C(=O)NCCOCCOCCNS(=O)(=O)c4ccc(C5CN(C)Cc6c(Cl)cc(Cl)cc65)cc4)cc3)cc2)C1 (stereo not drawn) [Compound 21]

AUC ([1]; 5.3 mg/kg): < 19 ng·h/mL
Structure (SMILES): CN1Cc2c(Cl)cc(Cl)cc2C(c2ccc(S(=O)(=O)NCCOCCOCCOCCNC(=O)NCCOCCOCCOCCNS(=O)(=O)c3ccc(C4CN(C)Cc5c(Cl)cc(Cl)cc54)cc3)cc2)C1 (stereo not drawn) [Compound 35]

AUC ([1]; 17 mg/kg): < 8 ng·h/mL
Structure (SMILES): CN1Cc2c(Cl)cc(Cl)cc2C(c2ccc(S(=O)(=O)NCCOCCOCCNC(=O)NCCOCCOCCNS(=O)(=O)c3ccc(C4CN(C)Cc5c(Cl)cc(Cl)cc54)cc3)cc2)C1 (stereo not drawn) [Compound 23]

AUC ([1]; 1.8 mg/kg): < 75 ng·h/mL
Structure (SMILES): CN1Cc2c(Cl)cc(Cl)cc2C(c2cccc(S(=O)(=O)NCCOCCOCCOCCNC(=O)NCCOCCOCCOCCNS(=O)(=O)c3cccc(C4CN(C)Cc5c(Cl)cc(Cl)cc54)c3)c2)C1 (stereo not drawn) [Compound 38]

AUC ([1]; 11 mg/kg): < 19 ng·h/mL
Structure (SMILES): CN1Cc2c(Cl)cc(Cl)cc2C(c2cccc(S(=O)(=O)NCCOCCOCCNC(=O)NCCOCCOCCNS(=O)(=O)c3cccc(C4CN(C)Cc5c(Cl)cc(Cl)cc54)c3)c2)C1 (stereo not drawn) [Compound 22]

AUC ([1]; 22 mg/kg): < 8 ng·h/mL
Structure (SMILES): CN1Cc2c(Cl)cc(Cl)cc2C(c2cccc(S(=O)(=O)NCCOCCOCCNC(=O)c3ccc(C(=O)NCCOCCOCCNS(=O)(=O)c4cccc(C5CN(C)Cc6c(Cl)cc(Cl)cc65)c4)cc3)c2)C1 (stereo not drawn) [Compound 20]

AUC ([1]; 19 mg/kg): < 9 ng·h/mL
Structure (SMILES): CN1Cc2c(Cl)cc(Cl)cc2C(c2ccc(S(=O)(=O)NCCOCCOCCOCCNC(=O)c3ccc(C(=O)NCCOCCOCCOCCNS(=O)(=O)c4ccc(C5CN(C)Cc6c(Cl)cc(Cl)cc65)cc4)cc3)cc2)C1 (stereo not drawn) [Compound 37]
